The source of these data is PubChem BioAssay.

The nature of test [1]: OD615 S. cerevisiae growth inhibition, permissive medium, pilot counter-assay, permissive growth control for S. cerevisiae lifespan shortening project (AID 705;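 active = growth inhibition above 25% in both replicates, a cutoff set 3 SD above the mean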). To be noted: OD615, 24 h, at 10 µM, active compounds read high. The method, boiled down:
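assay system = Saccharomyces cerevisiae strain carrying genetically modified DeaD replicative-lifespan system | technique = absorbance (optical density) at 615 nm | buffer or medium = permissive raffinose/galactose medium | timing = cells pre-grown 4 h, then 24 h compound exposure, 30 °C humidified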

Test [2] in a line: Restrictive medium S. cerevisiae growth inhibition, OD615, pilot screen of yeast lifespan reduction project, restrictive growth control (AID 706;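 active = growth inhibition above a set limit, 3 SD over mean compound inhibition, in both replicates, cut at about 43% in these data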;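 note: modified DeaD lifespan yeast strain shifted to restrictive glucose medium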). To be noted: OD615, 48 h, at 10 µM, active compounds read high. The method, boiled down:
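System: modified S. cerevisiae. Buffer or medium: CSMM-D glucose medium. Incubation: 4 h pre-growth plus 48 h compound exposure, 30 °C. Detection: absorbance (optical density) measured at 615 nm.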

Test [3] can be described thus: viability gain of MRP-1-high H69AR cells under doxorubicin, pilot screen, MRP-1 activator project, CellTiter-Glo, duplicate (AID 807;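 active = viability increase at or above a cutoff of the median across tested compounds plus 3 SD, cut at about 8.5% in these data, passing the limit was not always enough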;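 note: compound pretreatment 18-22 h then 72 h combined with doxorubicin; 0% = doxorubicin alone and 100% = vehicle without doxorubicin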). To be noted: H69AR viability with doxorubicin, CellTiter-Glo luminescence; at 10 µM; active compounds read high.
Test [4] in a line: growth suppression of beta-catenin knockout HCT116, pilot screen, human colon tumor cells (AID 823;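 active = cell viability at or below a set limit in both duplicate runs, the limit being the all-compound median minus 4 SD, cut at about 23% in these data, passing the limit was not always enough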;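 note: 0% = wells killed by 20 µM Hyamine and 100% = untreated DMSO cell wells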). To be noted: CellTiter-Glo, 60 h, at 10 µM, active compounds read low. For orientation: Cellular ATP, detected with luciferase, serves as a proxy for viable cell number.
Test [5] in a line: growth suppression of PTEN-deleted HCT116, pilot screen, cell-based, HCT116 clonal line, CellTiter-Glo (AID 824;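 active = viability at or below 27.92% in each of two runs, the all-compound median minus 4 SD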;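 note: 0% = 20 µM Hyamine control and 100% = vehicle cell control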). To be noted: 60 h, at 10 µM, active compounds read low.
Test [6] in a line: inhibitors of the yeast RAM network, pilot screen, dse1pr::URA3 reporter, 5-FOA selection (AID 869;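 active = inhibition over a set limit, the all-compound mean plus 3 SD, in both replicate runs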;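 note: 0% = DMSO wells with no growth and 100% = 10 µM 1-NA-PP1 with full growth; RAM network block rescues cells from 5-FOA so hits raise OD615 growth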). To be noted: S. cerevisiae dse1pr::URA3 5-FOA growth, OD615, 2 d; at 10 µM; active compounds read high; strain carries analog-sensitive mutant Cbk1 kinase.
A short description of test [7]: RAM signaling pathway blockade in yeast – S. cerevisiae, Pdr1DBD-CYC8 efflux-inhibited sensitized strain, primary screen (AID 1298).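 Note: 0% = DMSO untreated cells without growth and 100% = 10 µM 1-NA-PP1 full growth; higher means more yeast growth rescued from 5-FOA killing.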 To be noted: S. cerevisiae cbk1-as DSE1-URA3 strain, 5-FOA growth OD615, 2 d; at 50 µM; active compounds read high.

Unmarked numbers belong to inactive results. Records with an inconclusive call do not appear. Activity calls are given as the source filed them.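 Rule for the calls, unless noted: active = RAM network inhibition above 8.4% in each of two replicates, 3 SD over the compound average; inconclusive = above 8.4% inhibition in only one replicate; inactive = 8.4% inhibition or less in each replicate.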

Turning to `COCCCN(C(=O)Nc1ccc(C)c(C)c1)C(C)c1ccccn1` (stereo not drawn), the values for the growth inhibition in test [1] and in test [2] were 2.01% and 11.8%, respectively. In addition, the viability increase in test [3] is -1.65%. The viability in test [4] is 102%; in test [5], 89.8%. The inhibition in test [6] was 2.15%. Further, the RAM network inhibition in test [7] was 5.96%.
Turning to `O=S(=O)(NCCSc1nnc(-c2ccco2)n1-c1ccccc1)c1ccccc1`, the growth inhibition in test [1] was -14.1%; in test [2], -19.2%. Besides, the viability increase in test [3] was -3.53%. In addition, the viability in test [4] was 83.9%; in test [5] it was 87.1%. The inhibition in test [6] is 1.52%. Besides, the RAM network inhibition in test [7] was 6.44%.
`COc1ccc(C2(O)CCN(C(=O)c3ccc4c(c3)OCO4)CC2)cc1`: the values for the growth inhibition in test [1] and in test [2] were -12.1% and -15.2%, respectively. Further, in test [3], the viability increase was -0.75%. Moreover, the viability in test [4] is 106%; in test [5] it was 101%. The inhibition in test [6] is 0.965%. For the same compound, in test [7], the RAM network inhibition was 0.72%.
Regarding `NC(=O)CSc1nnc(Cn2c(=O)sc3ccccc32)n1CCc1ccccc1`, the values for the growth inhibition in test [1] and in test [2] were 1.14% and 26.2%, respectively. In test [3], the viability increase was -1.54%. Further, the viability in test [4] was 101%; in test [5], 94.2%. Also, the inhibition in test [6] is 0.275%. Besides, the RAM network inhibition in test [7] was 4.54%.
Turning to `COc1ccc(-c2cn3c(C)c(C(=O)N4CCc5ccccc5C4)sc3n2)cc1`, the growth inhibition is 0.41% in test [1] and 6.71% in test [2]. For the same compound, in test [3], the viability increase is -7.22%. The figures for the viability in test [4] and in test [5] were 87.6% and 84.5%, respectively. In test [6], the inhibition was 3.01%. Also, the RAM network inhibition in test [7] is 4.47%.
Consider `Cc1ccc(CC(=O)N2CCC(c3nc4c(nnn4Cc4ccccc4)c(=O)[nH]3)CC2)cc1`, for which the growth inhibition in test [1] was -10.5%; in test [2], -7.38%. Further, the viability increase in test [3] is -1.07%. In addition, the viability was 76.9% in test [4] and 78.9% in test [5]. Also, the inhibition in test [6] is 0.71%. Also, in test [7], the RAM network inhibition was 3%.
Turning to `Cc1ccc2c(c1)NC(=O)C(CC(=O)NCCCN1CCCCC1C)O2` (stereo not drawn), the growth inhibition was 6.71% in test [1] and 8.33% in test [2]. In test [3], the viability increase is -1.72%. In addition, the viability in test [4] and in test [5] was 101% in each case. The inhibition in test [6] was -0.48%. Besides, the RAM network inhibition in test [7] was 1.25%.
Take `CCc1cc(C(=O)Nc2ccccc2)cs1`: the growth inhibition in test [1] is -8.2%; in test [2], 4.65%. The viability increase in test [3] was -0.18%. The viability in test [4] was 82.8%; in test [5], 90.9%. The inhibition in test [6] was 2.13%. Further, the RAM network inhibition in test [7] was -2.13%.
As for `CN(C)CCNc1nc2c(c(=O)[nH]c(=O)n2C)n1CCCc1ccccc1`, the growth inhibition in test [1] is -14.9%; in test [2], 4.34%. For the same compound, in test [3], the viability increase was -1.16%. In addition, the viability in test [4] is 93.1%; in test [5], 93.9%. Besides, the inhibition in test [6] is 2.04%. Further, the RAM network inhibition in test [7] was 0.47%.
With `COc1ccccc1N1C(=O)N(C(C)=O)C2C1Nc1ccccc1N2C` (stereo not drawn), the figures for the growth inhibition in test [1] and in test [2] were -2.22% and -10%, respectively. Also, the viability increase in test [3] was -5.51%. Besides, the viability in test [4] is 78.2%; in test [5] it was 86.5%. In addition, the inhibition in test [6] is 1.71%. Moreover, the RAM network inhibition in test [7] was 4.65%.
As for `Cc1sc2ncnc(Sc3nnc4sc5ccccc5n34)c2c1C`, the figures for the growth inhibition in test [1] and in test [2] were 6.21% and -2.07%, respectively. Also, the viability increase in test [3] was -3.97%. The viability in test [4] is 55.4%; in test [5], 65.2%. In test [6], the inhibition is 2.33%. Also, the RAM network inhibition in test [7] is 5.95%.
For `O=C(O)CC12CSc3[nH]c(=O)sc3C1c1ccccc1OC2=O` (stereo not drawn), the growth inhibition was 3.48% in test [1] and -0.005% in test [2]. Further, the viability increase in test [3] was -2.73%. For the same compound, the viability in test [4] is 101%; in test [5] it was 95%. Moreover, the inhibition in test [6] was 1.14%. Besides, in test [7], the RAM network inhibition was -0.11%.
In the case of `Cc1cc(C)n(C(=O)CCCC(=O)n2nc(C)cc2C)n1`, the growth inhibition in test [1] is -10.5%; in test [2] it was -10.9%. The viability increase in test [3] was -1.19%. Besides, the results for the viability in test [4] and in test [5] were 105% and 97.4%, respectively. The inhibition in test [6] was 1.19%. In test [7], the RAM network inhibition was 2.92%.
Take `CCCCCCN1C(=O)C(O)=C(C(C)=O)C1c1ccc(Cl)cc1` (stereo not drawn): the growth inhibition is -6.47% in test [1] and 7.25% in test [2]. Besides, the viability increase in test [3] was 0.3%. Moreover, the results for the viability in test [4] and in test [5] were 106% and 100%, respectively. Moreover, in test [6], the inhibition was -0.245%. Moreover, the RAM network inhibition in test [7] was 8.31%.
Turning to `C=CCn1c(SCC(=C)C)nc2c1c(=O)[nH]c(=O)n2C`, the growth inhibition in test [1] is -14.8%; in test [2], -25.6%. In addition, in test [3], the viability increase was -0.41%. Besides, the figures for the viability in test [4] and in test [5] were 109% and 97%, respectively. Further, the inhibition in test [6] was -0.415%. Besides, the RAM network inhibition in test [7] was 1.55%.
Regarding `COc1ccccc1-n1c(SC)nc(O)cc1=O`, the growth inhibition is 1.24% in test [1] and -7.61% in test [2]. Besides, the viability increase in test [3] is 0.84%. Besides, the results for the viability in test [4] and in test [5] were 105% and 99%, respectively. Also, the inhibition in test [6] was 2.01%. Moreover, in test [7], the RAM network inhibition is 4.2%.
For `CCn1c(=NC(=O)c2ccc(N3C(=O)CCC3=O)cc2)sc2c(OC)ccc(OC)c21`, the growth inhibition was -5.79% in test [1] and -11.5% in test [2]. In addition, in test [3], the viability increase is -0.73%. Also, the viability in test [4] is 97.9%; in test [5], 92.7%. The inhibition in test [6] is 1.86%. The RAM network inhibition in test [7] is 8.5%.
`Cn1c(C(=O)N2CCCC2)cc2c(=O)n(C)c3ccccc3c21`: the growth inhibition in test [1] is -2.97%; in test [2], 3.21%. Besides, the viability increase in test [3] is -3.32%. Further, the viability is 102% in test [4] and 95.5% in test [5]. Besides, the inhibition in test [6] is 2.04%. The RAM network inhibition in test [7] is -0.2%.
On to `COc1cccc(C2C(C(=O)c3ccco3)=C(O)C(=O)N2CCCN2CCOCC2)c1OC` (stereo not drawn), for which the growth inhibition in test [1] is -8.82%; in test [2] it was -0.75%. For the same compound, the viability increase in test [3] was -3.37%. Further, the viability in test [4] was 102%; in test [5], 93.5%. In test [6], the inhibition was 1.02%. In addition, in test [7], the RAM network inhibition is 6.98%.
On to `O=C(Nc1c(C(=O)N2CCCC2)cnn1-c1ccccc1)c1cccc(F)c1`, for which the growth inhibition in test [1] was -7.52%; in test [2], -1.27%. The viability increase in test [3] was -0.46%. Further, the viability in test [4] is 96.7%; in test [5] it was 98.9%. Moreover, in test [6], the inhibition was 0.475%. For the same compound, the RAM network inhibition in test [7] is 1.02%.
Take `O=C(c1ccccc1)c1ccc(OC(=O)N2CCOCC2)cc1`: the results for the growth inhibition in test [1] and in test [2] were -7.92% and 4.65%, respectively. For the same compound, the viability increase in test [3] is 1.36%. The viability in test [4] is 109%; in test [5], 90.7%. Also, the inhibition in test [6] was 1.49%. Moreover, the RAM network inhibition in test [7] is 8.53%.
Take `CSc1nnc(NC(=O)C2CCCCC2)s1`: the growth inhibition in test [1] was -7.81%; in test [2], -6.62%. Further, the viability increase in test [3] is 0.06%. The viability is 97% in test [4] and 99.3% in test [5]. Besides, in test [6], the inhibition was -0.045%. The RAM network inhibition in test [7] was 0.63%.
As to `COc1ccc(C(=O)/C=C/N2CCCCC2)cc1OC`, the values for the growth inhibition in test [1] and in test [2] were 53.1% (active) and 74.3% (active), respectively. In test [3], the viability increase is -4.55%. For the same compound, the viability in test [4] was 77.8%; in test [5], 86.6%. Further, the inhibition in test [6] is 0.145%. Further, the RAM network inhibition in test [7] is -1.38%.
On to `Nn1c(SC/C=C/c2ccccc2)nnc1-c1ccccn1`, for which the values for the growth inhibition in test [1] and in test [2] were -5.81% and -10%, respectively. For the same compound, the viability increase in test [3] was -0.88%. For the same compound, the viability in test [4] is 103%; in test [5], 95.1%. Moreover, the inhibition in test [6] was -0.5%. Also, the RAM network inhibition in test [7] is -2.02%.

In general, viability refers to a read-out of living cells in per cent, often relative to untreated cells. In general, inhibition refers to the change of the read-out against control, counted positive when it falls.
